Activity calls are given as the source filed them. The rule behind the calls is not given here.
Tests used:
[1] = test system: Mus musculus; experiment: Anticonvulsant activity in albino mouse assessed as protection against subcutaneous metrazole-induced seizures at 100 mg/kg, ip after 0.5 to 4 hrs; format: functional, organism-based; parameters: dose 100 mg/kg
Procedure, shortened: (§1)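 Mice were dosed ip at 30, 100 or 300 mg/kg and tested at two or more time points. Protection meant absence of clonic seizures lasting at least 5 s, scored as number protected/number tested.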

[2] = test system: Mus musculus; experiment: Anticonvulsant activity in albino mouse assessed as protection against maximal electroshock-induced seizures at 300 mg/kg, ip after 0.5 hrs; format: functional, organism-based; parameters: dose 300 mg/kg
Procedure, shortened: (§2)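 A 0.2 s electrical stimulus of 50 mA was applied to mice through corneal electrodes primed with an electrolyte solution containing an anesthetic. This followed ip dosing at 30, 100 or 300 mg/kg, with testing at two or more time points. Protection meant abolition of the hindlimb tonic extensor component, scored as number protected/number tested.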

[3] = test system: Mus musculus; experiment: Neurotoxicity in albino mouse at 30 mg/kg, ip after 0.5 to 4 hrs by rotarod test; format: toxicity, organism-based; parameters: dose 30 mg/kg, route intraperitoneal; details: in vivo
Procedure, shortened: (§3)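 Mice received the compound ip and were tested at intervals of 0.25 to 4 h after dosing. Neurological impairment was scored as inability to keep equilibrium on a rod rotating at 6 rpm for a given time. The footnotes also record inability to grasp the rod and loss of righting reflex. Results were expressed as number toxic/number tested.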

[4] = test system: Mus musculus; experiment: Neurotoxicity in albino mouse at 300 mg/kg, ip after 0.5 hrs by rotarod test; format: toxicity, organism-based; parameters: dose 300 mg/kg, route intraperitoneal; details: in vivo; procedure, shortened: as §3
[5] = test system: Mus musculus; experiment: Anticonvulsant activity in albino mouse assessed as protection against maximal electroshock-induced seizures at 300 mg/kg, ip after 4 hrs; format: functional, organism-based; parameters: dose 300 mg/kg; procedure, shortened: as §2
[6] = test system: Mus musculus; experiment: Neurotoxicity in albino mouse at 100 mg/kg, ip after 0.5 to 4 hrs by rotarod test; format: toxicity, organism-based; parameters: dose 100 mg/kg, route intraperitoneal; details: in vivo; procedure, shortened: as §3
[7] = test system: Mus musculus; experiment: Neurotoxicity in albino mouse at 300 mg/kg, ip after 4 hrs by rotarod test; format: toxicity, organism-based; parameters: dose 300 mg/kg, route intraperitoneal; details: in vivo; procedure, shortened: as §3
[8] = test system: Mus musculus; experiment: Anticonvulsant activity in albino mouse assessed as protection against subcutaneous metrazole-induced seizures at 300 mg/kg, ip after 0.5 to 4 hrs; format: functional, organism-based; parameters: dose 300 mg/kg; procedure, shortened: as §1
[9] = test system: Mus musculus; experiment: Anticonvulsant activity in albino mouse assessed as protection against maximal electroshock-induced seizures at 30 mg/kg, ip after 0.5 to 4 hrs; format: functional, organism-based; parameters: dose 30 mg/kg; procedure, shortened: as §2
[10] = test system: Mus musculus; experiment: Anticonvulsant activity in albino mouse assessed as protection against subcutaneous metrazole-induced seizures at 30 mg/kg, ip after 0.5 to 4 hrs; format: functional, organism-based; parameters: dose 30 mg/kg; procedure, shortened: as §1
[11] = test system: Mus musculus; experiment: Anticonvulsant activity in albino mouse assessed as protection against maximal electroshock-induced seizures at 100 mg/kg, ip after 0.5 to 4 hrs; format: functional, organism-based; parameters: dose 100 mg/kg; procedure, shortened: as §2
[12] = test system: Mus musculus; experiment: Anticonvulsant activity in albino mouse assessed as protection against 6 Hz psychomotor seizure at 100 mg/kg, ip after 0.5 to 2 hrs; format: functional, organism-based; parameters: dose 100 mg/kg
Procedure, shortened: (§4)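 Mice given 100 mg/kg ip and tested at intervals between 0.25 and 4 h. A constant-current device delivered corneal stimulation at 32 mA as 0.2 ms monopolar rectangular pulses at 6 Hz for 3 s. Mice were restrained during stimulation, then released into an observation cage. The readout was protection against the psychomotor seizure (stunned posture, forelimb clonus, Straub tail), scored as number protected/number tested.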

[13] = test system: Mus musculus; experiment: Anticonvulsant activity in albino mouse assessed as protection against maximal electroshock-induced seizures at 30 mg/kg, ip after 2 hrs; format: functional, organism-based; parameters: dose 30 mg/kg; procedure, shortened: as §2
[14] = test system: Mus musculus; experiment: Anticonvulsant activity in albino mouse assessed as protection against maximal electroshock-induced seizures at 300 mg/kg, ip after 2 hrs; format: functional, organism-based; parameters: dose 300 mg/kg; procedure, shortened: as §2
[15] = test system: Mus musculus; experiment: Neurotoxicity in albino mouse at 30 mg/kg, ip after 2 hrs by rotarod test; format: toxicity, organism-based; parameters: dose 30 mg/kg, route intraperitoneal; details: in vivo; procedure, shortened: as §3
[16] = test system: Mus musculus; experiment: Neurotoxicity in albino mouse at 100 mg/kg, ip after 0.5 to 2 hrs by rotarod test; format: toxicity, organism-based; parameters: dose 100 mg/kg, route intraperitoneal; details: in vivo; procedure, shortened: as §3
[17] = test system: Mus musculus; experiment: Neurotoxicity in albino mouse at 300 mg/kg, ip after 2 hrs by rotarod test; format: toxicity, organism-based; parameters: dose 300 mg/kg, route intraperitoneal; details: in vivo; procedure, shortened: as §3
[18] = test system: Mus musculus; experiment: Neurotoxicity in albino mouse at 100 mg/kg, ip after 2 hrs by rotarod test; format: toxicity, organism-based; parameters: dose 100 mg/kg, route intraperitoneal; details: in vivo; procedure, shortened: as §3
[19] = test system: Mus musculus; experiment: Anticonvulsant activity in albino mouse assessed as protection against maximal electroshock-induced seizures at 100 mg/kg, ip after 2 hrs; format: functional, organism-based; parameters: dose 100 mg/kg; procedure, shortened: as §2
[20] = test system: Mus musculus; experiment: Anticonvulsant activity in albino mouse assessed as protection against 6 Hz psychomotor seizure at 100 mg/kg, ip after 1 to 4 hrs; format: functional, organism-based; parameters: dose 100 mg/kg; procedure, shortened: as §4
[21] = test system: Mus musculus; experiment: Anticonvulsant activity in albino mouse assessed as protection against 6 Hz psychomotor seizure at 100 mg/kg, ip after 0.25 to 0.5 hrs; format: functional, organism-based; parameters: dose 100 mg/kg; procedure, shortened: as §4
[22] = test system: Mus musculus; experiment: Neurotoxicity in albino mouse assessed as loss of righting reflex at 300 mg/kg, ip after 0.5 hrs by rotarod test; format: toxicity, organism-based; parameters: dose 300 mg/kg, route intraperitoneal; details: in vivo; procedure, shortened: as §3
[23] = test system: Mus musculus; experiment: Neurotoxicity in albino mouse at 100 mg/kg, ip after 0.25 to 4 hrs by rotarod test; format: toxicity, organism-based; parameters: dose 100 mg/kg, route intraperitoneal; details: in vivo; procedure, shortened: as §3

Compound | Activity [1] | Activity [2] | Activity [3] | Activity [5] | Activity [6] | Activity [7] | Activity [8] | Activity [9] | Activity [10] | Activity [11] | Activity [13] | Activity [15] | Activity [17] | also measured
O=C1CN(c2ccccc2)C(c2ccccc2)C(=O)N1 (racemic) | inactive | inactive | Non-toxic | inactive | Non-toxic | Non-toxic | inactive | inactive | inactive | inactive | – | – | – | Activity [4]: Non-toxic
CC[C@H](C)[C@@H]1N[C@@H](c2ccccc2)C(=O)NC1=O | inactive | inactive | Non-toxic | inactive | Non-toxic | Non-toxic | inactive | inactive | inactive | inactive | – | – | – | –
CC(C)[C@@H]1N[C@H](c2ccccc2)C(=O)NC1=O | inactive | Active | Non-toxic | inactive | Non-toxic | Non-toxic | inactive | inactive | inactive | inactive | – | – | – | –
O=C1NC(=O)[C@H](c2ccccc2)N[C@H]1c1ccccc1 | – | – | – | – | – | – | – | – | – | – | inactive | Non-toxic | Toxic | Activity [12]: inactive; Activity [14]: Active; Activity [16]: Non-toxic
CC(C)C[C@@H]1N[C@@H](c2ccccc2)C(=O)NC1=O | inactive | Active | Non-toxic | inactive | Non-toxic | Non-toxic | inactive | inactive | inactive | inactive | – | – | – | –
O=C1NC(=O)[C@H](c2ccccc2)N[C@H]1Cc1ccccc1 | inactive | Active | Non-toxic | inactive | Non-toxic | Non-toxic | inactive | inactive | inactive | inactive | – | – | – | Activity [4]: Non-toxic
O=C1CN(Cc2ccccc2)C(c2ccccc2)C(=O)N1 (racemic) | – | – | – | – | – | – | – | – | – | – | inactive | Non-toxic | Non-toxic | Activity [18]: Non-toxic; Activity [19]: inactive
CC(C)[C@@H]1N[C@@H](c2ccccc2)C(=O)NC1=O | inactive | Active | Non-toxic | inactive | Non-toxic | Non-toxic | inactive | inactive | inactive | – | – | – | – | Activity [20]: inactive; Activity [21]: Active; Activity [22]: Toxic; Activity [23]: Non-toxic
O=C1NC(=O)[C@@H](c2ccccc2)N[C@H]1c1ccccc1 | – | – | – | – | – | – | – | – | – | – | inactive | Non-toxic | Non-toxic | Activity [14]: inactive; Activity [18]: Non-toxic; Activity [19]: inactive

Source: ChEMBL document CHEMBL2434934, “Multicomponent synthesis and anticonvulsant activity of monocyclic 2,6-diketopiperazine derivatives” (Med Chem Res, 2013)
